Experimental data from ChEMBL document CHEMBL3784974, “Design and Structural Characterization of Potent and Selective Inhibitors of Phosphatidylinositol 4 Kinase IIIβ” (J Med Chem, 2016).

Experiments:
[1] = Inhibition of GST-tagged recombinant human full length PI4K3beta expressed in insect cells preincubated for 15 mins followed by addition of cold ATP/gamma32P-ATP measured after 30 mins in presence of MgCl2
How it was run: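 Membrane-capture radiometric assay. Purchased enzyme, final 2.5 nM. Enzyme preincubated 15 min with inhibitor (diluted in 10% DMSO), then 30 min reaction. Final: 20 mM Bis-Tris propane pH 7.5, 10 mM MgCl2, 0.075 mM Triton X-100, 0.5 mM EGTA, 1 mM DTT, 100 µM PI in PI:DOPS:DOPC, 500 ng/µL BSA, 2% DMSO, 10 µM ATP, 1 uCi γ32P-ATP. Product spotted on nitrocellulose, washed in 1M NaCl/1% phosphoric acid, phosphorimaged.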

[2] = target: T1, Phosphatidylinositol 4,5-bisphosphate 3-kinase catalytic subunit gamma isoform (Homo sapiens, UniProt P48736); assay: Inhibition of histidine-tagged recombinant human full length PI3Kgamma expressed in insect cells preincubated for 15 mins followed by addition of cold ATP/gamma32P-ATP measured after 15 mins in presence of MgCl2
Target sequence in this assay (P48736 whole entry, canonical isoform): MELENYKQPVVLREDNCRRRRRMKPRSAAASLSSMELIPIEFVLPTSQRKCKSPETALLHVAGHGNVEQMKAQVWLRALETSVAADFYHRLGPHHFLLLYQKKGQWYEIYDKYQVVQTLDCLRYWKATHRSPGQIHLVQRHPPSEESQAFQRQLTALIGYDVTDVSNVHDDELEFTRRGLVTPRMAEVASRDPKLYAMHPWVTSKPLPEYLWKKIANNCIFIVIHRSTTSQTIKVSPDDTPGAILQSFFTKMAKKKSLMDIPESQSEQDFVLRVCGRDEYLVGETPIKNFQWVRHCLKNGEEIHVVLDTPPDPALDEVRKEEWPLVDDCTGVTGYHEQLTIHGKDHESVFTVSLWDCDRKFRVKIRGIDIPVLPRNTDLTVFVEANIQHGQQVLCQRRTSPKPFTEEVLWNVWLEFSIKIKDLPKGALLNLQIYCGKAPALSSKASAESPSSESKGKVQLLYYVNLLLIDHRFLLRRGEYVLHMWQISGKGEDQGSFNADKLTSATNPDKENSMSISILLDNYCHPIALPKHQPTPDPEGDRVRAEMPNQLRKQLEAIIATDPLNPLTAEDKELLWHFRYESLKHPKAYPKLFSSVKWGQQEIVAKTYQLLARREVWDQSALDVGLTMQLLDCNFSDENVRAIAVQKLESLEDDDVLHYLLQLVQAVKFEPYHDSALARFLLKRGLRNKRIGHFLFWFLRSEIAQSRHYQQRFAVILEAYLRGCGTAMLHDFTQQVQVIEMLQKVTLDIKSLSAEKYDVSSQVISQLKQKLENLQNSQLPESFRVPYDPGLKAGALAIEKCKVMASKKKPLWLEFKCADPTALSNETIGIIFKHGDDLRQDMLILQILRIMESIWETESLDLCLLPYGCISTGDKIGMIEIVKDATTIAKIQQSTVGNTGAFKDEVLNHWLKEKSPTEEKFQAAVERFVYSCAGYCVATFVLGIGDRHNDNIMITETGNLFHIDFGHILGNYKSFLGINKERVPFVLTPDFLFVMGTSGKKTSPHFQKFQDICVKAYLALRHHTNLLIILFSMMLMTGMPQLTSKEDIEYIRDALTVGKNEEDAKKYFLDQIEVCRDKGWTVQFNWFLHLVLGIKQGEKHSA

[3] = target: T2, Phosphatidylinositol 3-kinase catalytic subunit type 3 (Homo sapiens, UniProt Q8NEB9); assay: Inhibition of GST-tagged recombinant human full length VPS34 expressed in baculovirus preincubated for 15 mins followed by addition of cold ATP/gamma32P-ATP measured after 1 hr in presence of MnCl2
T2 sequence (Q8NEB9 whole entry): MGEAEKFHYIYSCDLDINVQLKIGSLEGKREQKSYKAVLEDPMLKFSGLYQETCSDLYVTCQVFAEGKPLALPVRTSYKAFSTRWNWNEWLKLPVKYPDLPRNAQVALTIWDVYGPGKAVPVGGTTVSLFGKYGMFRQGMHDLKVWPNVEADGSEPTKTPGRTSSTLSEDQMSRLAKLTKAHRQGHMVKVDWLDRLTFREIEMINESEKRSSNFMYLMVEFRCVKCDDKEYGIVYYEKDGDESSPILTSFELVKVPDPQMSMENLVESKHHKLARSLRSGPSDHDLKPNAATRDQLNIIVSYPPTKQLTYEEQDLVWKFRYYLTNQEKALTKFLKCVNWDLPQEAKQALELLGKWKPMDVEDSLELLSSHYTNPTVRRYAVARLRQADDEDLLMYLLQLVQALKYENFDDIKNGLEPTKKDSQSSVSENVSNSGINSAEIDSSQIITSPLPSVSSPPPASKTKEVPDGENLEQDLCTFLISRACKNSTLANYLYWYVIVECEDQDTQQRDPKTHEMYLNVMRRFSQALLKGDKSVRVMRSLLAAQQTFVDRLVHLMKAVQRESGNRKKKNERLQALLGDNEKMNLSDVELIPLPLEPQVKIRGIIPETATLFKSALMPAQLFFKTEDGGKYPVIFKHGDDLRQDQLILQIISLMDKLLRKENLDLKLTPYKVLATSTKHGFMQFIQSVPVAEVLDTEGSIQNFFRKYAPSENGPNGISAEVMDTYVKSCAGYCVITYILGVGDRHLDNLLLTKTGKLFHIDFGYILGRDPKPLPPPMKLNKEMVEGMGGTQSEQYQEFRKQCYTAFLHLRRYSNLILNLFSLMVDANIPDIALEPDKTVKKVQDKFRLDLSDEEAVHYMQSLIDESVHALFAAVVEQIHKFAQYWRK
How it was run: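 Radiometric membrane-capture assay, 10 nM purchased vps34, 15 min preincubation with inhibitor, then 1 h reaction. Final: 50 mM HEPES pH 7.5, 0.1% CHAPS, 2mM MnCl2, 1 mM EGTA, 2 mM DTT, 100 µM PI in PI:DOPS:DOPC, 500 ng/µL BSA, 2% DMSO, 10 µM ATP, 2.5 uCi γ32P-ATP; spots washed, phosphorimaged.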

Hepatitis C virus = assay: Antiviral activity against HCV genotype 2a J6/JFH1 infected in human Huh7.5 cells after 3 days by gaussia luciferase assay; type: functional, organism-based, Hepacivirus hominis; conditions: subtype 2a J6/JFH1, Huh-7, 72 h
How it was run: (§1)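 Huh7.5 cells stably infected with J6/JFH1-GLuc, kept in DMEM/10% FBS, glutamine, NEAA, pen/strep at 37 °C, 5% CO2. 10,000 cells/well; serially diluted compound added 1 h after plating; 3-day incubation. Replication read as Gaussia luciferase activity in supernatant; viability by Presto Blue.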

[4] = Cytotoxicity against human Huh7.5 cells after 3 days by presto blue assay; type: cell-based, Huh-7; how it was run: as §1
[5] = target: T1, Phosphatidylinositol 4,5-bisphosphate 3-kinase catalytic subunit gamma isoform; assay: Inhibition of histidine-tagged recombinant human full length PI3Kgamma expressed in insect cells at 50 uM preincubated for 15 mins followed by addition of cold ATP/gamma32P-ATP measured after 15 mins in presence of MgCl2
Target sequence in this assay (P48736 whole entry, looked up, canonical isoform): as the sequence (P48736 whole entry, canonical isoform) above

[6] = target: T2, Phosphatidylinositol 3-kinase catalytic subunit type 3; assay: Inhibition of GST-tagged recombinant human full length VPS34 expressed in baculovirus at 50 uM preincubated for 15 mins followed by addition of cold ATP/gamma32P-ATP measured after 1 hr in presence of MnCl2
[7] = target: T3, Phosphatidylinositol 4,5-bisphosphate 3-kinase catalytic subunit delta isoform (Homo sapiens) (UniProt O00329); assay: Inhibition of histidine-tagged recombinant human full length PI3Kdelta expressed in baculovirus at 50 uM preincubated for 15 mins followed by addition of cold ATP/gamma32P-ATP measured after 20 mins in presence of MgCl2
T3 sequence (whole entry): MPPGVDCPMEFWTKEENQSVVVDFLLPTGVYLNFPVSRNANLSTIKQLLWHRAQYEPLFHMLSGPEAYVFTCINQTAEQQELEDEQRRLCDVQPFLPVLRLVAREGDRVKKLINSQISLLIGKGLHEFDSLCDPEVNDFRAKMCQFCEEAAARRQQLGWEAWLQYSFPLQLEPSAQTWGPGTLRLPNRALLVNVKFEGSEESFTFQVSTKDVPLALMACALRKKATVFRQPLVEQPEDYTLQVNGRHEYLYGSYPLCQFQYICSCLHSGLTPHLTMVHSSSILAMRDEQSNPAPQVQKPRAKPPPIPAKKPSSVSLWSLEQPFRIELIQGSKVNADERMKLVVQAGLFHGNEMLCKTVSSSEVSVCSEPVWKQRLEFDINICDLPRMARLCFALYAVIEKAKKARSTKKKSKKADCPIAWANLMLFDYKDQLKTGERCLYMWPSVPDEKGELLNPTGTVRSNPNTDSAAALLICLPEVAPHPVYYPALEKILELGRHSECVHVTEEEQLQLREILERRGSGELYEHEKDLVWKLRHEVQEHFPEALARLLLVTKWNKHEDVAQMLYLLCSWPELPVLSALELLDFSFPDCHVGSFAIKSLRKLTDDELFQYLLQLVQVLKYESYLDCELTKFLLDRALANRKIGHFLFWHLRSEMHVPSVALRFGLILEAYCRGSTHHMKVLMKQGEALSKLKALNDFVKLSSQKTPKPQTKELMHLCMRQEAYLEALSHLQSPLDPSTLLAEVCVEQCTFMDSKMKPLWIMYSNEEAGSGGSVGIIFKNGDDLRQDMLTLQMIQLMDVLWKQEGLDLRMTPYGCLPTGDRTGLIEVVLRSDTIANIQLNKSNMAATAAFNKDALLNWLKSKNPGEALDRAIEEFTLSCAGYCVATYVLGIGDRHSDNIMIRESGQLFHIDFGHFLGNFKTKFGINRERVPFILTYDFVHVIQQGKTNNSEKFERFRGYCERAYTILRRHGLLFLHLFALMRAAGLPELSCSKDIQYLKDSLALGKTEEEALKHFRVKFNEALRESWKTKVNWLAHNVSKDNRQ

[8] = target: T4, Phosphatidylinositol 4,5-bisphosphate 3-kinase catalytic subunit delta isoform (Homo sapiens, UniProt O00329); assay: Inhibition of histidine-tagged recombinant human full length PI3Kdelta expressed in baculovirus preincubated for 15 mins followed by addition of cold ATP/gamma32P-ATP measured after 20 mins in presence of MgCl2
T4 sequence (O00329 whole entry): T3 sequence (whole entry)
How it was run: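 Final: 50 mM HEPES pH 7.5, 100 mM NaCl, 0.03% CHAPS, 10 mM MgCl2, 1 mM EGTA, 2 mM DTT, 80 µM PIP2 (PIP2:DOPS:DOPC), 500 ng/µL BSA, 2% DMSO, 10 µM ATP, 2.5 uCi γ32P-ATP. Nitrocellulose capture, phosphorimaging.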

SMILES | IC50 [2] | IC50 [3] | IC50 (Hepatitis C virus) | inhibition [5] | inhibition [6] | inhibition [7] | IC50 [8] | IC50 [1] | CC50 at 72 h [4]
COc1ccc(-c2sc(NC(=O)C(C)(C)C)nc2C)cc1S(=O)(=O)NCCO | > 50000 nM | > 50000 nM | 17000 nM | < 20% | < 20% | < 50% |  | 36 nM | > 40000 nM
COc1ccc(-c2sc(NC(C)=O)nc2C)cc1S(=O)(=O)NCCO | 181 nM | > 50000 nM | 29000 nM |  |  |  | 223 nM | 4.4 nM | 42000 nM
Cc1nc(NC(=O)C(C)(C)C)sc1-c1ccc(Cl)c(S(=O)(=O)NCCO)c1 | 3700 nM | > 50000 nM | 6800 nM |  |  |  | 1570 nM | 5.5 nM | 33000 nM
CC(=O)/N=c1/[nH]c(C)c(-c2ccc(Cl)c(S(=O)(=O)NCCO)c2)s1 |  | 307 nM | 4800 nM |  |  |  |  | 17 nM | 10000 nM
Cc1nc(NC(=O)C2CCCC2)sc1-c1ccc(Cl)c(S(=O)(=O)NCCO)c1 | 1500 nM | > 50000 nM | 4400 nM |  |  |  | 340 nM | 16 nM | 20000 nM

Now those with a lower IC50 [3], led by results:

IC50 [2] | IC50 [3] | IC50 (Hepatitis C virus) | inhibition [5] | inhibition [6] | inhibition [7] | IC50 [8] | SMILES | IC50 [1] | CC50 at 72 h [4]
31 nM | 245 nM | 5900 nM |  |  |  | 29 nM | CC(=O)Nc1nc(C)c(-c2ccc(Cl)c(S(=O)(=O)Nc3ccc(F)cc3)c2)s1 | 23 nM | 13000 nM
21 nM | 146 nM | 3000 nM |  |  |  | 33 nM | CC(=O)Nc1nc(C)c(-c2ccc(Br)c(S(=O)(=O)NCCO)c2)s1 | 5.3 nM | 5500 nM
5 nM | 32 nM | 570 nM |  |  |  | 4.9 nM | CC(=O)Nc1nc(C)c(-c2ccc(Cl)c(S(=O)(=O)Nc3ccc(O)cc3)c2)s1 | 4.2 nM | 7000 nM
